In publication PMC11489580 (Scientific Reports, 2024):

Tests used:
RAW 264.7 cells [1] = assay: Cell cycle analysis, propidium iodide FACS; assay type: cell-based, murine; settings: 2 / TM7n and 5 / TM11 at 10 µM and 20 µM, respectively, 48 h
Outline: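 RAW 264.7 cells seeded at 250.000 cells/mL and exposed to test compound for 48 h, then fixed in 70% ethanol and stained with propidium iodide for flow cytometry. Controls were serum-free starvation for 24 h (G0/G1 block) and nocodazole for 2 h (G2/M block). Mean ± s.d. of three independent experiments.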

RAW 264.7 cells [2] = assay: Apoptosis: caspase 3 cleavage; assay type: cell-based, murine; settings: RAW 264.7, 48 h, 15 µM (western blot, Annexin V)
Outline: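 RAW 264.7 cells seeded at 50,000 cells/mL and co-treated 48 h with test compound plus CellEvent caspase-3/7 reagent, imaged every 4 h by IncuCyte. For the western blot and Annexin V: 48 h with 15 µM test compound or DMSO. Controls were staurosporin 1 µM ± QVD 10 µM for 4 h. Blots probed for caspase 3, PARP and β-actin. Annexin V-FITC/PI staining was read by flow cytometry as fold change vs DMSO.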

[3] = target: His-tagged rM1M2 HuR protein / 5'-Bi-TNF ARE probe (Homo sapiens, UniProt Q15717); assay: Homogeneous Time-Resolved Fluorescence; assay type: binding
Sequence of His-tagged rM1M2 HuR protein / 5'-Bi-TNF ARE probe (Q15717 20-186 limits assumed): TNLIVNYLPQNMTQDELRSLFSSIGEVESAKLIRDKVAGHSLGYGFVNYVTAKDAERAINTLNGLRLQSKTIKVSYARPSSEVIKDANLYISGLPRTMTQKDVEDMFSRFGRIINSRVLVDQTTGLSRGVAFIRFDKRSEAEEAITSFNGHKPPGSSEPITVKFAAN
Outline: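 His-tagged HuR M1M2 (20 nM) incubated with a biotinylated 26-nt TNF ARE RNA probe (50 nM), donor/acceptor beads and test compound (0.01–100 µM); DMSO control; protein hook point determined beforehand. HTRF signal was normalised to DMSO and fitted by nonlinear regression with a one-site model to give IC50. Mean ± s.d. of three independent experiments.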

RAW 264.7 cells [4] = assay: Real-time cell proliferation by Incucyte; assay type: cell-based, murine; settings: RAW 264.7, 72 h
Outline: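 Growth curves were recorded by live-cell IncuCyte imaging of RAW 264.7 cells treated with test compounds over 72 h, and analysed in IncuCyte. Mean ± s.d. of three independent experiments.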

[5] = Kinetic solubility by LC-MS in PBS with DMSO; assay type: physicochemical; settings: 20% DMSO
[6] = tested on: LPS-stimulated RAW264.7 cells; assay: Cxcl10 secretion by ELISA; assay type: cell-based, murine; settings: co-treatment LPS 1 µg/mL and TM 10 µM, 6 h
Outline: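 RAW264.7 seeded at 200.000 cells/mL and given LPS 1 µg/mL. Test compound (10 µM) or DMSO was either co-added for 6 h, or added after 2 h of LPS for a further 4 h. Supernatant was diluted 1:2 for mouse CXCL10 sandwich ELISA (TMB, 605 nm). pg/mL was normalised to crystal violet cell counts and expressed as % of LPS + DMSO; mean ± s.d., three independent experiments.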

[7] = tested on: LPS-stimulated RAW264.7 cells; assay: qRT-PCR of LPS-induced genes; assay type: cell-based, murine; settings: co-treatment LPS 1 µg/mL and TM 10 µM, 6 h
[8] = target: rM1M2_HuR (first two RRM domains of human HuR) / 5'-DY681-labeled AU-rich RNA probe (Homo sapiens, UniProt Q15717); assay: RNA Electrophoretic Mobility Shift Assay; assay type: binding
Sequence of rM1M2_HuR (first two RRM domains of human HuR) / 5'-DY681-labeled AU-rich RNA probe (Q15717 20-186 limits assumed): as above
Outline: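 Human HuR RRM1-2 (rM1M2) was expressed in E. coli BL21. Protein (3.7 nM) was incubated 20 min with 1 nM 5′-DY681-labelled 26-nt AU-rich RNA and DMSO or test compound (15 µM screen; 0.01–25 µM dose–response). Samples ran on 4% native polyacrylamide at 80 V, 1.5 h, and were scanned for DY681. IC50 came from titration curves of band quantification.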

[9] = tested on: RAW264.7 murine macrophages; assay: OZblue cell viability assay; assay type: cell-based; settings: Mus musculus, RAW264.7, 48 h, read-out: IC50 cell viability
Outline: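 RAW264.7 murine macrophages exposed for 48 h to test compound at 1 to 50 µM. Viability was read with the OZblue reagent and IC50 taken from the concentration–response. Mean ± s.d. of three independent experiments.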

Compound	cell cycle distribution (RAW 264.7 cells [1])	activation of apoptosis (caspase 3, PARP cleavage, Annexin V) (RAW 264.7 cells [2])	IC50 [3] [nM]	proliferation rate (real-time growth) (RAW 264.7 cells [4])	solubility relative to 2 / TM7n or 1 / TM6a [5]	Cxcl10 level in supernatant [6]	expression of LPS-induced readout genes (Cxcl10, Fas, Nos2, Il1β) [7]	IC50 [8] [nM]	inhibitory effect on HuR-RNA complex formation (REMSA screen) ([8]; TMs at 15 µM, 3.7 nM rM1M2_HuR, 1 nM RNA probe)	IC50 [9] [nM]
O=C1C=Cc2c(c(-c3ccco3)cn2S(=O)(=O)c2ccccc2)C1=O [5 / TM11, 3-(furan-2-yl)-1-(phenylsulfonyl)-1 H-indole-4,5-dione]	accumulation of the cells in the S and G2/M phases	did not observe the activation of the apoptotic machinery	680	dose-dependent decrease in proliferation rate	ten times more soluble	downregulation of its level	ability to counteract the effect of LPS stimulation	770	greatest inhibitory effect	15000
Cc1occ2c1C(=O)c1c(O)ccc(O)c1C2 [MS-444, reference compound]		absence of apoptotic effect								
